According to paper PMC6581564 (Biomacromolecules, 2019):

Tests used:
MUC5AC = MUC5AC (Sus scrofa, UniProt A0A8W4FM62); assay: Equilibrium dialysis; type: binding, pig; details: mucin 0.5% w/v; for Mucin binding rank within the NIH Clinical Collection (NCC) set (ΔG): in PBS, 41 NCC molecules, 200 nM
[1] = cited from earlier work
[2] = test system: P. aeruginosa strain PAO1; assay: Colistin MIC by modified broth microdilution assay; type: cell-based, Pseudomonas aeruginosa; details: in MHB, 37 °C, 24 hours, visual inspection
Method in brief: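 PAO1 grown overnight in Mueller-Hinton II broth (MHB) at 37 °C, then diluted into fresh MHB to about 3×10⁴ CFU/mL. Test compound stock in water was serially diluted 2-fold in MHB and mixed 1:10 with the inoculum (final 1 mg/mL to 0.4 μg/mL). Plates incubated 24 h at 37 °C. MIC taken as the lowest concentration with no visible growth.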

[3] = test system: P. aeruginosa strain PAO1; assay: Colistin efficacy; type: cell-based, Pseudomonas aeruginosa; details: colistin 8 or 16 μg/mL, 24 h

MUC5AC, sequence (A0A8W4FM62 1-4915): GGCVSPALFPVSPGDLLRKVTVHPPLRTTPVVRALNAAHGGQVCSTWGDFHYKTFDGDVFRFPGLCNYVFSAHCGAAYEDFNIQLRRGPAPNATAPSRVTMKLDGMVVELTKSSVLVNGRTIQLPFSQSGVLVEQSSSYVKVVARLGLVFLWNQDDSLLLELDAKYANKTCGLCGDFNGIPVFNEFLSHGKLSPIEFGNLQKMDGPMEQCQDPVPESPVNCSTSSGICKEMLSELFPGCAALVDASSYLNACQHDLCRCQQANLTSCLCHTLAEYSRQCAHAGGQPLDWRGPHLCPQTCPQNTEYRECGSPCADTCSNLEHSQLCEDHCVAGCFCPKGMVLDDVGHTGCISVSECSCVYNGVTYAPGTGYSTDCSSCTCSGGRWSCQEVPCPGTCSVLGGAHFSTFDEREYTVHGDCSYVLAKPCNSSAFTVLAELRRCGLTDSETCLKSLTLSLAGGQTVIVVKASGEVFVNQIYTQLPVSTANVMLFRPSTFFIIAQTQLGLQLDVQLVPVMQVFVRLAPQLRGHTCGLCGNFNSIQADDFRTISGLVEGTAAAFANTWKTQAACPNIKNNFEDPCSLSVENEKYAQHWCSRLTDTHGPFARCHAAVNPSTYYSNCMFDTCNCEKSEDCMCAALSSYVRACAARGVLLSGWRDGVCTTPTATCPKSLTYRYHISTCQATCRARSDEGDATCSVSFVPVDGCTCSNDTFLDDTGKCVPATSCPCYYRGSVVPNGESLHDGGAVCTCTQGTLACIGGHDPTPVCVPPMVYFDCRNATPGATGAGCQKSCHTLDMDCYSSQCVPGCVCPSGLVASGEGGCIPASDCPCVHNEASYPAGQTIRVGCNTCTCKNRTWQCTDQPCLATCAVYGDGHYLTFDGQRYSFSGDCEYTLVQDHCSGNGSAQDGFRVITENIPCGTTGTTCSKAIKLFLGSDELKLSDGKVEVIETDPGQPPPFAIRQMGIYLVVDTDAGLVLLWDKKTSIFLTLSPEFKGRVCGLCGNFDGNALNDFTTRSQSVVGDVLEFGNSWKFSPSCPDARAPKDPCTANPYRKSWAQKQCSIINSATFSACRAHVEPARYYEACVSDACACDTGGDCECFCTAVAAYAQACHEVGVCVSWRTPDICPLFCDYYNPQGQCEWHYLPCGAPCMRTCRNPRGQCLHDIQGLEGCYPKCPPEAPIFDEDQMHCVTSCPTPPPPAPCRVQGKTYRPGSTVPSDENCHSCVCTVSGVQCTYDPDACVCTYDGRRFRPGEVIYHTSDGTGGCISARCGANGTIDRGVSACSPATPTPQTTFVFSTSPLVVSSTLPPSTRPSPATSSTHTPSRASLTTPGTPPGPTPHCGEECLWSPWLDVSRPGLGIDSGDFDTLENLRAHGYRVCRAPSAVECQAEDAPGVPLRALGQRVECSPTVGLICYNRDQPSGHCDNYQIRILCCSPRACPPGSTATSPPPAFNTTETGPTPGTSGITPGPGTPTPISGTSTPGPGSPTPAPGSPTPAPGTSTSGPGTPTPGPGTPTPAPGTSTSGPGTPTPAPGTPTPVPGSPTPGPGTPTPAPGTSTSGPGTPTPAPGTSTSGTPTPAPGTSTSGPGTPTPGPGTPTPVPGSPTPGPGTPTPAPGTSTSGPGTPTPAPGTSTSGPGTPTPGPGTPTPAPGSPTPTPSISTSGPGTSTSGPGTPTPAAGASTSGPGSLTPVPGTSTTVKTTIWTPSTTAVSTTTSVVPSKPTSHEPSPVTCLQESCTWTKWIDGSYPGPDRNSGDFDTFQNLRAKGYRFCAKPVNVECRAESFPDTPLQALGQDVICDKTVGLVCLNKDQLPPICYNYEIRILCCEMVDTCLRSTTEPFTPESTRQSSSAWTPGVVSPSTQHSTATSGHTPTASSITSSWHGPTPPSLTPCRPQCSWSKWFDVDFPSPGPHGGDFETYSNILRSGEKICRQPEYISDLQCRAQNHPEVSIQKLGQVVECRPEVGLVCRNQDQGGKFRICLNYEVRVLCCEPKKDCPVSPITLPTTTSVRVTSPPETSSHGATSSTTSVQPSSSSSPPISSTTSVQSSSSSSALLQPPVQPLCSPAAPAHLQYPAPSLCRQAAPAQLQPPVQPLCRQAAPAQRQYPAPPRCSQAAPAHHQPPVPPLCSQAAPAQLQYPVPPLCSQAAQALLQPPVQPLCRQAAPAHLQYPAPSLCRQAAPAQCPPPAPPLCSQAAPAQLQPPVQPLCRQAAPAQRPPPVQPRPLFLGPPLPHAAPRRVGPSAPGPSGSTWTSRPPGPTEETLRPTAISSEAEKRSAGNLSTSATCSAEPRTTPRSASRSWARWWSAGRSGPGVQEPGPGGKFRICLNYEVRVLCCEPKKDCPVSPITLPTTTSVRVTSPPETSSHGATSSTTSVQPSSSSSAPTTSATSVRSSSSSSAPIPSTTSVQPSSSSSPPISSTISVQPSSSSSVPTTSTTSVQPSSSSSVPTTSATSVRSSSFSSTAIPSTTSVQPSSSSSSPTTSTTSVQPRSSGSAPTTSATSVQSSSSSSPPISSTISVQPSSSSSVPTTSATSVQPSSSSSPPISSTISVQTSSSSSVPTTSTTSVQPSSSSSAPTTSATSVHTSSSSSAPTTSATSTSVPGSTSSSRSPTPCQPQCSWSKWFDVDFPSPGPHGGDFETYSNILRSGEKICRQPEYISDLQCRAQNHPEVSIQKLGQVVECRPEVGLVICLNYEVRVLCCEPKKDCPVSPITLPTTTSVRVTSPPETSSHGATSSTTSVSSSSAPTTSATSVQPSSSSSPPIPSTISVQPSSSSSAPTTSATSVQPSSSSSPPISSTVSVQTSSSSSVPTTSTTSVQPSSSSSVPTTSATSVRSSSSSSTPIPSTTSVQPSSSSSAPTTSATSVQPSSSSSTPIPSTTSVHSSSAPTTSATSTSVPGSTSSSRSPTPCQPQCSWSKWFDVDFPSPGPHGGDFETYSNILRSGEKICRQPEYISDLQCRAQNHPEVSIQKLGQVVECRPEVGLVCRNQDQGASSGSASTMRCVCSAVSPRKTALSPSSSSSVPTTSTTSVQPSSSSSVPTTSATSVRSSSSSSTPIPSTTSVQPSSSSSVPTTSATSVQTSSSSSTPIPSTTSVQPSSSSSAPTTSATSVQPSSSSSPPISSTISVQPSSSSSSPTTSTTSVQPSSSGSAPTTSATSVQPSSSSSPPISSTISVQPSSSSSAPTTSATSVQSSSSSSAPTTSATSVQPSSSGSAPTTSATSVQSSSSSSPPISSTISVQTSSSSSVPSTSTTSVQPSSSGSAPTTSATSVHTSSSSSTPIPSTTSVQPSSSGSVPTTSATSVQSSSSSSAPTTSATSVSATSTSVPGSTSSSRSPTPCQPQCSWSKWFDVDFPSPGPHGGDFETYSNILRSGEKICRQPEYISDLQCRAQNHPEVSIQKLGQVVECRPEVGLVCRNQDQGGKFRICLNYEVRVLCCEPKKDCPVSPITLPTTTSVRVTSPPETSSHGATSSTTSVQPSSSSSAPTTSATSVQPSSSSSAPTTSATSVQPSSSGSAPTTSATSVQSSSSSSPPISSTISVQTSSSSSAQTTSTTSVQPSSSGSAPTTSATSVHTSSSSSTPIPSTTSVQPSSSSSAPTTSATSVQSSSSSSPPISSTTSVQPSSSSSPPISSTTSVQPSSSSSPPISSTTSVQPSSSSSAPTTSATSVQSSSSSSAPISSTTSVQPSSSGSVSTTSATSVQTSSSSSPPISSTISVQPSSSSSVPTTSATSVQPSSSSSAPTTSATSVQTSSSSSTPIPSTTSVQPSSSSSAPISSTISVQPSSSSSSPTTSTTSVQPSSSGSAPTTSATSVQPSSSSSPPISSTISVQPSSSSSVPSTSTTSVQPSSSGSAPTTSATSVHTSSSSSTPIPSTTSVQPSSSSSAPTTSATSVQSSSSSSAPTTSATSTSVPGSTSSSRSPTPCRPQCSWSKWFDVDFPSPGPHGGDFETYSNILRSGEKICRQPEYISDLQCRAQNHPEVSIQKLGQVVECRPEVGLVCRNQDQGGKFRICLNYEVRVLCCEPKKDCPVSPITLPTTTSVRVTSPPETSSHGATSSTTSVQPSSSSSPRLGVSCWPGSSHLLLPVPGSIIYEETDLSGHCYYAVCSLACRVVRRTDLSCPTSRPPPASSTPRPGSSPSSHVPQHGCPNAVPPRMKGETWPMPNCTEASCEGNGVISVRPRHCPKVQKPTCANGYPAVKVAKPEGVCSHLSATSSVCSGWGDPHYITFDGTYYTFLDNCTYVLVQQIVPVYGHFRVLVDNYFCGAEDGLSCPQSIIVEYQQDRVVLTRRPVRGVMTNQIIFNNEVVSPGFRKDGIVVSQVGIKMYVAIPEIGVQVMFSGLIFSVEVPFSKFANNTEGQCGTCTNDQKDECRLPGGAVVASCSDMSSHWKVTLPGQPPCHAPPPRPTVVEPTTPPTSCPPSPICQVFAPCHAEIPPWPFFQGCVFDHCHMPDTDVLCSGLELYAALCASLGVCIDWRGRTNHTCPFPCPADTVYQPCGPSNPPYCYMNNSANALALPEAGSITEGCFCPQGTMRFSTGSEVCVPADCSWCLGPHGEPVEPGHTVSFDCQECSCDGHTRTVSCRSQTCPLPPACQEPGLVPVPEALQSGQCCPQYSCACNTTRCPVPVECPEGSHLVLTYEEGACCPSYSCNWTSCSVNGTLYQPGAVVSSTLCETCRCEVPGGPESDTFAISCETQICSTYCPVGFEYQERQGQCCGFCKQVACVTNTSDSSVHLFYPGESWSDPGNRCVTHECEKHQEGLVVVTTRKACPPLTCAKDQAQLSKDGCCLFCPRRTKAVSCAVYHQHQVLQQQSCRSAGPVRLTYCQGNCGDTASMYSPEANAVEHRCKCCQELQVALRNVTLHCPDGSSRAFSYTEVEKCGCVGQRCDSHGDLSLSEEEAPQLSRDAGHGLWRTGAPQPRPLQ

| Mucin binding rank within the NIH Clinical Collection (NCC) set (ΔG) (MUC5AC) | Molecule | Molecular charge [1] | further results |
| --- | --- | --- | --- |
| four strongest mucin binders | Nc1nc(Cl)nc2c1ncn2[C@H]1C[C@H](O)[C@@H](CO)O1 [cladribine] | – | – |
| four strongest mucin binders | O=c1c(-c2ccccc2)c1-c1ccccc1 [diphencyprone] | – | – |
| four strongest mucin binders | COc1cccc2c1C(=O)c1c(O)c3c(c(O)c1C2=O)C[C@@](O)(C(=O)CO)C[C@@H]3O[C@H]1C[C@H](N)[C@H](O)[C@H](C)O1 [doxorubicin] | – | – |
| four strongest mucin binders | CNCCCC12CCC(c3ccccc31)c1ccccc12 [maprotiline] | – | – |
| – | NC[C@H]1O[C@H](O[C@H]2[C@H](O)[C@@H](O[C@H]3O[C@H](CO)[C@@H](O)[C@H](N)[C@H]3O)[C@H](N)C[C@@H]2N)[C@H](N)C[C@@H]1O [tobramycin] | +5 | – |
| – | colistin | +5 | Binding to mucin (ΔG; negative ΔG implies binding) (MUC5AC; colistin 10 μM, 4 h, 37 °C): bound to mucin; MIC [2]: 8 µg/mL; Effect of methylcellulose on colistin activity (surviving PAO1 cells, CFU) ([3]; MC 0.5% w/v in MHB): negligible effect; Effect of mucin on colistin activity (surviving PAO1 cells, CFU) ([3]; mucin 0.5% w/v in MHB): inhibited the effect of colistin to a substantial degree |
